S1P4 antag: antagonists of human S1P4 receptor. 220,000 tested, 0.26% active. S1P4-expressing cells, antagonist mode, reporter read-out. O95977. inhibition, % at 4.98 µM. AID 1510; in the data active means inhibition above about 29%;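 further: 0% = wells stimulated with agonist and 100% = vehicle wells without agonist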
S1P4 ag: activates the human S1P4 receptor. activation, % at 4.98 µM. AID 1509. 220,000 tested, 0.35% active. S1P4-expressing cell line, agonist reporter assay. O95977; in the data active means activation above about 11%;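 further: 0% = DMSO vehicle and 100% = reference agonist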
S1P3 antagonist: antagonists of human S1P3 receptor; 170,000 tested, 0.27% active; Q99500; inhibition, % at 4.98 µM; CHO S1P3 NFAT-BLA reporter, FRET fluorescence, antagonist mode;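 active means inhibition above the plate cutoff, the mean inhibition of test wells on that plate plus 3 SD, cut at about 28% in these data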;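 further: cells challenged with S1P at its EC80 of 0.8 µM; blue over green emission ratio from cleaved BLA substrate after 4 h stimulation; 0% = S1P-stimulated wells and 100% = unstimulated DMSO-only wells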
Mdm2 ligase inh: Mdm2 E3 ligase (human) inhibition; Q00987; cell-based MDM2 ubiquitination luciferase reporter, 2 h; 0 = plate control, 100 = twice control, blank-subtracted; signal enhancement, % at 5 µM; 210,000 tested, 0.11% active;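 active means signal enhancement of 30% or more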;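 further: luminescence tracks abundance of the self-degrading MDM2-luciferase fusion protein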
Target sequence (Q00987 whole entry, looked up, the tested form may be a part): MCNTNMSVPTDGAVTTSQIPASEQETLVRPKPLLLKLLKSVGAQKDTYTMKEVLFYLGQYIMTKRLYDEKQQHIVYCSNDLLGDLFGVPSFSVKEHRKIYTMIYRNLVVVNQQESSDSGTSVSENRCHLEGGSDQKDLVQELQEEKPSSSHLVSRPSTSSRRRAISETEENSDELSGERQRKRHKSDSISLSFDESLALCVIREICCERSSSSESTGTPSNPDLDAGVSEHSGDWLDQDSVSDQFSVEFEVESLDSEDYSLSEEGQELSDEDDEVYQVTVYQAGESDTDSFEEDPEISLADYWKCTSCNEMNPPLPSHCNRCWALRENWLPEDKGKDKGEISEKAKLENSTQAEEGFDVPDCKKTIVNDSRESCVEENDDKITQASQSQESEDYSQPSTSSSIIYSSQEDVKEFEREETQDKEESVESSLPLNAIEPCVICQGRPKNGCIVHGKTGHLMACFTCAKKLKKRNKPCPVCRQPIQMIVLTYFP
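System: stable MDM2–luciferase fusion reporter cells / Input: 2000 cells seeded into each well / Schedule: 4 h settle plus 2 h compound, 37 °C / Compound: single-point 5 µM / Buffer or medium: cells held in DMEM / Benchmarks: control and blank well means / Evaluation: percent signal gain over controls, blank-subtracted / Measured by: luciferase luminescence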
L major viab: reduces viability of Leishmania major promastigotes; AID 1063; resazurin fluorescence viability; inhibition, % at 10 µM; 200,000 tested, 9% active; in the data active means inhibition above about 50%;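 further: promastigotes grown with compound for 44 hours at 28 °C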
Starred values were filed as active, the others as inactive; nt = no result shown. The sample as a whole holds a higher share of hits than the screen did.

SMILES | S1P4 antag | S1P4 ag | S1P3 antagonist | Mdm2 ligase inh | L major viab
CCOC(=O)C1=C(N)n2c(s/c(=C/c3ccco3)c2=O)=C(C(=O)OC)C1c1ccco1 (stereo unspecified) | -22.6 | 0.9 | 81.4* | -2.3 | 13.1
Cc1ccc(N)c(C(O)(C(F)(F)F)C(F)(F)F)c1 | 5.1 | -0.9 | -9.3 | -8.8 | -6.4
Cc1cccc(N(C(=O)Cn2nnc3ccccc32)C(C(=O)NCc2ccco2)c2ccncc2)c1 (stereo unspecified) | 5.2 | 0.5 | -2.5 | -14.6 | -6.4
CC(C)Oc1cccc(C(=O)NC(=S)Nc2ccccc2)c1 | -19.1 | -0.8 | 18.3 | -23.9 | 86.1*
CCn1c(N2CCN(S(=O)(=O)c3ccccc3C(F)(F)F)CC2)nc2ccccc21 | -9.7 | -1.4 | -29.0 | -15.9 | 73.9*
O=C(NCC1CCCO1)c1cc([N+](=O)[O-])ccc1Cl (stereo unspecified) | -4.7 | -1.6 | -11.7 | -13.8 | -0.3
O=C(CCC1CCCN(Cc2cccc3c2OCO3)C1)NCc1ccc(F)c(F)c1 (stereo unspecified) | -1.7 | 1.0 | -2.2 | -2.5 | 87.4*
OC(COc1ccccc1)CN1CCN(CC(O)COc2ccccc2)CC1 (stereo unspecified) | 2.4 | 2.7 | -12.3 | -8.0 | 87.0*
Nc1cc(-c2cccc([N+](=O)[O-])c2)[nH]n1 | -7.8 | 0.5 | -2.4 | -8.3 | -3.0
COC(=O)CN(n1cnnc1)S(=O)(=O)c1ccccc1Cl | -1.6 | -0.2 | nt | -21.6 | 0.1
Clc1ccc(-c2c[n+]3c(n2-c2ccccc2)SCC3)cc1 | -9.0 | -2.1 | -16.0 | -16.1 | 97.3*
Cc1ccc(C2c3c(C)nn(-c4ccc([N+](=O)[O-])cc4)c3N=C3C(=O)Nc4ccccc4N32)cc1 (stereo unspecified) | -12.9 | 1.5 | 1.1 | -11.8 | 98.6*
CCOc1ccccc1-n1nnnc1SCC(=O)O | 2.0 | 0.7 | -8.0 | nt | nt
Cn1c(=O)c2c(O)c(C=Nc3ccc(F)cc3)c(=O)n(C)c2n(C)c1=O | 12.1 | -1.1 | -8.7 | 3.6 | nt
O=S(=O)(c1ccc(Cl)cc1)c1cnc(-c2cccnc2)nc1-c1ccccc1 | -11.8 | -1.2 | nt | -11.0 | -0.6
CC(c1ccccc1)N1CCN(C(=O)CCl)CC1 (stereo unspecified) | 6.8 | -0.1 | -2.4 | -5.3 | 76.3*
CCOC(=O)c1c(C)[nH]c(NC(=O)N2CCOCC2)c1C | -3.1 | -0.2 | -19.9 | -16.1 | -4.8
COc1cc(-c2nc(-c3ccccc3)c(-c3cccs3)[nH]2)cc(OC)c1O | -1.0 | -0.6 | nt | -9.2 | 47.4
COc1cc2c(cc1NC(=O)COC(=O)[C@@H](NS(=O)(=O)c1ccccc1)C(C)C)oc1ccccc12 | -16.1 | 0.1 | -1.2 | -10.9 | 99.4*
COc1ccccc1CNC(=O)CSc1nc2ccccc2c(=O)n1CCCN1CCOCC1 | -2.8 | -0.4 | -11.4 | -0.6 | 1.1
Cc1ccccc1CN1C(=O)Nc2ccccc2C(=O)N1C(C)(C)C | -1.2 | 0.1 | nt | -1.8 | -1.8
COc1ccc(-c2nc(-c3ccc4c(c3)OCO4)[nH]c2-c2ccc(OC)cc2)cc1 | 9.1 | -0.4 | 8.9 | -7.7 | 90.2*
CC1CCc2cc(F)ccc2N1C(=O)CSc1nnc2c(n1)[nH]c1ccc(F)cc12 (stereo unspecified) | -4.1 | 0.9 | nt | -6.6 | 9.8
CCCOc1ccc(OCCNC2CCCC2)cc1 | -0.2 | 0.5 | nt | -9.5 | 94.2*
O=C(c1cc([N+](=O)[O-])cc([N+](=O)[O-])c1)N1CCOCC1 | -5.1 | -0.1 | -18.9 | -12.5 | 1.9
CC(NC(=O)c1ccnc(C(C)(C)C)c1)c1ccccc1 (stereo unspecified) | -28.2 | -0.3 | -4.2 | -14.2 | -2.2
Cc1cc(Cl)cc(Cl)c1OCCOCCN(C)C | -21.8 | 2.0 | -17.2 | -4.0 | 65.4*
O=C(Nc1cccc(S(=O)(=O)Nc2ccc(Cl)cc2)c1)c1ccc(Cl)nc1 | -39.4 | -1.0 | 1.5 | -17.9 | 21.0
Cc1c(N=C2NC(=O)/C(=C/c3ccc(O)cc3)S2)c(=O)n(-c2ccccc2)n1C | -6.2 | 0.6 | 8.3 | -8.1 | -4.4

Bioassay records (PubChem BioAssay)
